Measured values from ChEMBL document CHEMBL1149217, “3-trifluoromethyl-4-nitro-5-arylpyrazoles are novel K(ATP) channel agonists” (Bioorg Med Chem Lett, 2004).

Columns and labels:
[1] = biological target: T1, Sulfonylurea receptor 1, Kir6.2 (Homo sapiens) (UniProt Q14654+Q09428); test: Percent maximal agonist response of human KATP (SUR1/Kir6.2) channel expressed in Xenopus oocytes; format: functional, cell-based; conditions: Oocyte
In short: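 ATP-sensitive K+ currents were recorded by excised-patch clamp from inside-out macropatches pulled from Xenopus oocytes expressing human SUR1/Kir6.2. Compounds were tested across a dose range to give dose–response curves. […] Values are means of 3-6 experiments.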

[2] = biological target: Sulfonylurea receptor 1, Kir6.2 (Homo sapiens, UniProt Q09428+Q14654); test: […] of human KATP (SUR1/Kir6.2) channel expressed in Xenopus oocytes; format: functional, cell-based, Oocyte
In short: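 ATP-sensitive K+ currents were recorded by excised-patch clamp from inside-out macropatches pulled from Xenopus oocytes expressing human SUR1/Kir6.2. Values are means of 3-6 experiments.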

[3] = biological target: T1, Sulfonylurea receptor 1, Kir6.2 (Homo sapiens); test: Percent maximal agonist response of human KATP (SUR1/Kir6.2) channel expressed in Xenopus oocytes at 30 uM; format: functional, cell-based; conditions: Oocyte
In short: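 Inside-out macropatches were excised from Xenopus oocytes expressing human SUR1/Kir6.2, and ATP-sensitive K+ currents were recorded. […] Means of 3-6 experiments.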

Sequence of Sulfonylurea receptor 1, Kir6.2 (Q14654 whole entry): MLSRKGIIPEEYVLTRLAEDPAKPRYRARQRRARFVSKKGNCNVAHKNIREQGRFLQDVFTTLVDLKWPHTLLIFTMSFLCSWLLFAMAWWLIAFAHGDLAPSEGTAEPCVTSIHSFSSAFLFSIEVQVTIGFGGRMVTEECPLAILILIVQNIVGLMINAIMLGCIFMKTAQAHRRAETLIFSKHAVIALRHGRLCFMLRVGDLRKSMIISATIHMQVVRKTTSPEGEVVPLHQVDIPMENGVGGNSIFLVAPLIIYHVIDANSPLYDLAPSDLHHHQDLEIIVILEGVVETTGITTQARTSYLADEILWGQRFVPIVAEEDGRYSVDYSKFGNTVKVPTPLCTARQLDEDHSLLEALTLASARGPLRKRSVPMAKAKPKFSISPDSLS
Sequence of Sulfonylurea receptor 1, Kir6.2 (Q09428 whole entry): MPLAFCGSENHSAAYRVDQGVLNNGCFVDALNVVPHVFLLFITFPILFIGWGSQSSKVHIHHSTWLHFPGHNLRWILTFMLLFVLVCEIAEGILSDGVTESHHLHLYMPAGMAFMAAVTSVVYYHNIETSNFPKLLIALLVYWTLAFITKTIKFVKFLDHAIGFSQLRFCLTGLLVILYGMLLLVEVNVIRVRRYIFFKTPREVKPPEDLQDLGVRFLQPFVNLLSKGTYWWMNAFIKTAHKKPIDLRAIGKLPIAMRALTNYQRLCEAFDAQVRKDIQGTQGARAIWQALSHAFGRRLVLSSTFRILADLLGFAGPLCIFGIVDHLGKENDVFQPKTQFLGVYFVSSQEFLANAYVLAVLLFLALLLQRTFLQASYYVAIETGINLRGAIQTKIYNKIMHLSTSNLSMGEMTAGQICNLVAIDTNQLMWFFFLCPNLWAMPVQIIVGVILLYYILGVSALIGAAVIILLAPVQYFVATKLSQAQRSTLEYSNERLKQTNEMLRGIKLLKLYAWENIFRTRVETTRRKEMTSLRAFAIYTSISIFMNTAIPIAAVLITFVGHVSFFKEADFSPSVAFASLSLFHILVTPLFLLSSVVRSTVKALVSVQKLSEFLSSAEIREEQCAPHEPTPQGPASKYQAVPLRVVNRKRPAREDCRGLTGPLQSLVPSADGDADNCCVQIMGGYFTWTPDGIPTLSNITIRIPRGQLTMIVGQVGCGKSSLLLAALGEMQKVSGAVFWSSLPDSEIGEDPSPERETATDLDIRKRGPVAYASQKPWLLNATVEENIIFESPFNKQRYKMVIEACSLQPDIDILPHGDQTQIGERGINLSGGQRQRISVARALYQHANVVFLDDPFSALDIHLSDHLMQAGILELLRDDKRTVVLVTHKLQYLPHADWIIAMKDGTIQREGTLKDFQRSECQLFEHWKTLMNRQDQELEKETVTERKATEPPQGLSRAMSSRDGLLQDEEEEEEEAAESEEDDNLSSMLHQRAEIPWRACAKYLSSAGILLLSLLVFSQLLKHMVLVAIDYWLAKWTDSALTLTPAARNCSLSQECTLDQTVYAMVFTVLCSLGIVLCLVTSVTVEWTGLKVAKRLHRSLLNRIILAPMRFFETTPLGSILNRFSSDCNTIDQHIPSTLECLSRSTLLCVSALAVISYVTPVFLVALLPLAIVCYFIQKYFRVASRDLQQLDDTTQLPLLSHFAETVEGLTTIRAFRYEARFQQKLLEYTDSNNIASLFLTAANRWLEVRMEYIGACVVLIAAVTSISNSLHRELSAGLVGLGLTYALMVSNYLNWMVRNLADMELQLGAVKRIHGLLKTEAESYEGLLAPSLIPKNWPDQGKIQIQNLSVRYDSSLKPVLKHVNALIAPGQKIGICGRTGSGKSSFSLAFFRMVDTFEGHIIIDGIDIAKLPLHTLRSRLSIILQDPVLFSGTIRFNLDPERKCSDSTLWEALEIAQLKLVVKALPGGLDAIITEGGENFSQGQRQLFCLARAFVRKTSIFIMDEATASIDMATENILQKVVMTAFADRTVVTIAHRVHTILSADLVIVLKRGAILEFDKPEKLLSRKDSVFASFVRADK

## CC1=Nc2ccc(Cl)cc2S(=O)(=O)N1
[1]
  Max response: 100%

## O=[N+]([O-])c1ccc(-c2noc(C(F)(F)F)c2[N+](=O)[O-])cc1
[2]
  EC50: > 30000 nM

## O=[N+]([O-])c1c(C(F)(F)F)n[nH]c1-c1ccc(F)cc1F
[1]
  Max response: 113%

## O=[N+]([O-])c1c(-c2ccc(F)cc2F)n[nH]c1C(F)(F)F
[2]
  EC50: 1150 nM

## O=[N+]([O-])c1c(C(F)(F)F)n[nH]c1-c1ccc(C(F)(F)F)cc1C(F)(F)F
[1]
  Max response: 197%
[2]
  EC50: 540 nM

## O=[N+]([O-])c1c(C(F)(F)F)n[nH]c1-c1ccccc1
[2]
  EC50: 30000 nM
[3]
  Max response: 38%

## O=[N+]([O-])c1ccc(-c2[nH]nc(C(F)(F)F)c2[N+](=O)[O-])cc1
[1]
  Max response: 94%
[2]
  EC50: 700 nM

## O=[N+]([O-])c1ccc(-c2cc(C(F)(F)F)[nH]n2)cc1
[2]
  EC50: > 30000 nM
[3]
  Max response: 8%
